In one assay the test system is Malme-3M. Put plainly: Cytotoxicity against human MALME-3M cells. In kind it is functional, cell-based. The procedure, abridged: (§1)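 Run within the NCI-60 human tumour cell line screen panel.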
The subject of another assay is SK-MEL-28. As to the kind of experiment: Cytotoxicity against human SK-MEL-28 cells. The format is functional, cell-based. The procedure, abridged: as §1
For another assay, the system named is U-251. Put plainly: Cytotoxicity against human U251 cells. In kind it is functional, cell-based. The procedure, abridged:
as §1

Another assay has as its system ACHN. Put plainly: Cytotoxicity against human ACHN cells. In kind it is functional, cell-based. In outline:
as §1

A further assay concerns HOP-92. Put plainly: Cytotoxicity against human HOP92 cells. The format is functional, cell-based. The procedure, abridged: as §1
Another assay relates to SF-295. Put plainly: Cytotoxicity against human SF295 cells. In kind it is functional, cell-based. In outline:
as §1

A further assay relates to UACC-62. Put plainly: Cytotoxicity against human UACC62 cells. In kind it is functional, cell-based. The procedure, abridged:
as §1

For another assay, the system named is SK-MEL-5. Put plainly: Cytotoxicity against human SK-MEL-5 cells. In kind it is functional, cell-based. In outline: as §1
The subject of another assay is SK-OV-3. As to the kind of experiment: Cytotoxicity against human SKOV3 cells. In kind it is functional, cell-based. The procedure, abridged: as §1
Another assay concerns A498. Put plainly: Cytotoxicity against human A498 cells. The format is functional, cell-based. In outline:
as §1

The subject of a further assay is MOLT-4. As to the kind of experiment: Cytotoxicity against human MOLT4 cells. In kind it is functional, cell-based. The procedure, abridged:
as §1

A further assay has as its system NCI-H460. As to the kind of experiment: Cytotoxicity against human NCI-H460 cells. The format is functional, cell-based. The procedure, abridged:
as §1

The next assay deals with Candida albicans. Put plainly: Antimicrobial activity against Candida albicans at 50 ug/disk by Kirby-Bauer disk diffusion assay. In kind it is functional, organism-based. (In general: In agar diffusion tests the substance spreads into inoculated agar from a disc or well.)
Another assay relates to Staphylococcus aureus. As to the kind of experiment: Antimicrobial activity against Staphylococcus aureus at 50 ug/disk by Kirby-Bauer disk diffusion assay. In kind it is functional, organism-based.
The test system of assay [1] is Burkholderia thailandensis. As to the kind of experiment: Antimicrobial activity against Burkholderia thailandensis at 50 ug/disk by Kirby-Bauer disk diffusion assay. The format is functional.
A further assay deals with Fusarium incarnatum. Put plainly: Antimicrobial activity against Fusarium pallidoroseum at 50 ug/disk by Kirby-Bauer disk diffusion assay. In kind it is functional, organism-based.
Another assay concerns Escherichia coli. As to the kind of experiment: Antimicrobial activity against Escherichia coli at 50 ug/disk by Kirby-Bauer disk diffusion assay. The format is functional, organism-based.

By IC50 is commonly meant the concentration that gives 50% inhibition. A low value points to higher potency.

Calls of active or inactive are those of the source. The calls are words filed in the database; no cut-off is given here. Some results are limits rather than exact numbers.

`[C-]#[N+]C(=C\c1ccc(O)cc1)/C(=C/c1ccc(OC)cc1)[N+]#[C-]`: the outcome in the assay on Malme-3M, in the assay on SK-MEL-28, in the assay on U-251, in the assay with ACHN, in the assay on HOP-92 and with SF-295 was inactive. The result in the assay on UACC-62, with SK-MEL-5, in the assay on SK-OV-3, with A498, with MOLT-4 and in the assay with NCI-H460 was inactive.
For `[C-]#[N+]C(=C\c1ccc(OC)cc1)/C(=C/c1ccc(OC)cc1)[N+]#[C-]`, the outcome in the assay with Malme-3M, in the assay with SK-MEL-28, with U-251, in the assay with ACHN, in the assay on HOP-92 and with SF-295 was inactive. Besides, the outcome in the assay on UACC-62, in the assay on SK-MEL-5, in the assay on SK-OV-3, in the assay on A498, in the assay with MOLT-4 and in the assay with NCI-H460 was inactive.
For `COc1ccc(/C=C(NC=O)/C(=C/c2ccc(OS(=O)(=O)O)cc2)NC=O)cc1`, the result in the assay on Malme-3M, in the assay on Candida albicans, with SK-MEL-28, in the assay on U-251, in the assay with Staphylococcus aureus and in the assay with ACHN was inactive. Also, the outcome (in assay [1]; with HOP-92; with SF-295; in the assay with UACC-62; in the assay with SK-MEL-5; with SK-OV-3) was inactive. Further, the result with A498, in the assay with MOLT-4, in the assay on Fusarium incarnatum, in the assay on NCI-H460 and in the assay with Escherichia coli was inactive.
Regarding `COc1ccc(/C=C(NC=O)/C(=C/c2ccc(O)cc2)NC=O)cc1`, the IC50 in the assay with Malme-3M is above 2500 nM; in the assay with SK-MEL-28, 2030 nM; with U-251 it was above 2500 nM; in the assay with ACHN it was 1370 nM; in the assay with HOP-92, above 2500 nM; in the assay on SF-295, above 2500 nM. Further, the IC50 was above 2500 nM with UACC-62; above 2500 nM with SK-MEL-5; 2130 nM with SK-OV-3; 1720 nM with A498; 1810 nM in the assay with MOLT-4; 1840 nM with NCI-H460.
For `[C-]#[N+]C(=C\c1ccc(OC)cc1)/C(=C/c1ccc(OS(=O)(=O)O)cc1)[N+]#[C-]`, the outcome in the assay with Malme-3M, in the assay with Candida albicans, with SK-MEL-28, in the assay on U-251, with Staphylococcus aureus and with ACHN was inactive. In addition, the outcome (in assay [1]; with HOP-92; in the assay on SF-295; in the assay on UACC-62; with SK-MEL-5; in the assay on SK-OV-3) was inactive. The result with A498, with MOLT-4, in the assay on Fusarium incarnatum, with NCI-H460 and in the assay on Escherichia coli was inactive.
Regarding `COc1ccc(/C=C(NC=O)/C(=C/c2ccc(OC)cc2)NC=O)cc1`, the IC50 in the assay with Malme-3M was 650 nM; in the assay with SK-MEL-28, 980 nM; in the assay on U-251 it was 920 nM; in the assay on ACHN, above 2500 nM; in the assay with HOP-92 it was 890 nM; with SF-295, 700 nM. Further, the IC50 is 750 nM in the assay with UACC-62; 810 nM in the assay on SK-MEL-5; 840 nM in the assay on SK-OV-3; 860 nM in the assay with A498; above 2500 nM with MOLT-4; 1120 nM in the assay on NCI-H460.

Source of the values: ChEMBL document CHEMBL1811793, “Induced production of N-formyl alkaloids from Aspergillus fumigatus by co-culture with Streptomyces peucetius” (J Nat Prod, 2011).
